Reference: article PMC8849394 (Science Advances, 2022)
Ends that are not written are not given here. * marks the point of attachment. FITC = O=C1OC2(c3ccc(O)cc3Oc3cc(O)ccc32)c2ccc(NC(=S)*)cc21

Assays:
[1] = system: human NSCLC (lung adenocarcinoma) cell lines; test: MTT cell viability / short-term proliferation, human NSCLC lines; assay type: cell-based; details: for growth of NSCLC cells under BRD/HAT inhibitors: MTT
mouse SCLC cells (RP-1) = test: MTT cell viability, mouse SCLC cells RP-1; assay type: cell-based; details: RP-1, MTT, n = 3
How it was run: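 Murine SCLC cells derived from Rb1/Trp53-mutant mouse lung tumors are grown in RPMI1640 with 10% bovine growth serum. Cells are seeded at 1×10^4 per well and treated with bromodomain- or HAT-domain-targeting test compounds. Over 0 to 4 or 6 days, MTT (0.5 mg/ml final) is added for 4 h at 37°C and OD is read at 590 nm, minus a vehicle blank. Triplicates; n = 3.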

human SCLC cell lines [2] = test: MTT cell viability / short-term proliferation, human SCLC lines; assay type: cell-based
human SCLC cell lines [3] = test: Soft agar colony formation, human SCLC lines; assay type: cell-based; details: 2 μM in DMSO; H69, H209, H524; n = 3
[4] = system: human NSCLC (lung adenocarcinoma) cell lines; test: Soft agar colony formation, human NSCLC lines; assay type: cell-based; details: 2 μM in DMSO; H1650 (fig. S8A); n = 3
[5] = system: interaction between CREB1 and the KIX domain of EP300; details: cited from earlier work
[6] = system: interaction between CREB1 and the KIX domain of CREBBP; details: cited from earlier work
[7] = target: FITC-labeled MYB peptide (MYB25); test: fluorescence polarisation
H524 SCLC cells = test: RNA sequencing, GSEA and KEGG analysis, H524 cells; assay type: cell-based, human; details: H524, M/M vs M/M-5A
How it was run: (§1)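 SCLC cells express M/M or M/M-5A peptide under a doxycycline-inducible promoter. mRNA is oligo(dT)-purified from 500 ng total RNA, and 100-bp single-end reads are sequenced on an Illumina NextSeq2000. Differential expression signatures come from comparing TPM between experimental and control groups. GSEA is run on the signature using Molecular Signatures Database v7.4 gene sets.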

EP300 = test: Anti-FLAG immunoprecipitation/immunoblot for EP300 in H524 cell extracts; assay type: cell-based, human; details: FLAG-tagged M/M, IP relative to input, n = 3
How it was run: (§2)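 H524 cells express FLAG-tagged M/M fusion peptide from a doxycycline-inducible promoter. Cells are lysed in RIPA (pH 8.0, with protease inhibitors). Lysates are immunoprecipitated with anti-FLAG or control IgG overnight at 4°C, then protein A/G agarose is added for 4 h at 4°C. Eluates are immunoblotted for FLAG, EP300 and CREBBP. IP band intensity is expressed relative to 5% input; n = 3; unpaired t test.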

CREBBP = test: Anti-FLAG immunoprecipitation/immunoblot for CREBBP in H524 cell extracts; assay type: cell-based, human; details: FLAG-tagged M/M, IP relative to input, n = 3
How it was run: as §2

H209 SCLC cells = test: RNA sequencing, GSEA and KEGG analysis, H209 cells; assay type: cell-based, human
How it was run: as §1

[8] = target: purified KIX domain of CREBBP (Mus musculus, UniProt P45481); test: FP assay, direct binding of fluorophore-labeled peptides to CREBBP KIX
How it was run: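 CREBBP KIX domain (87 residues, 585-672) was expressed from pMAL-c5E in E. coli Rosetta (DE3) and purified by affinity then anion-exchange chromatography. FP probes were N-terminally FITC-labelled MYB peptide and rhodamine-labelled MLL peptide, each at 0.5 µM, in 50 mM Hepes (pH 7.5) with 50 mM NaCl. Plates were incubated 30 min in the dark at room temperature, then read for polarization.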

[9] = target: rhodamine-labeled MLL peptide (MLL25); test: fluorescence polarisation
A627D EP300 KIX = A627D EP300 KIX (human, UniProt Q09472 565-652, A627D); test: fluorescence polarisation
EP300 KIX domain = EP300 KIX domain (human, UniProt Q09472 565-652); test: fluorescence polarisation
EP300 KIX domain, sequence (Q09472 565-652): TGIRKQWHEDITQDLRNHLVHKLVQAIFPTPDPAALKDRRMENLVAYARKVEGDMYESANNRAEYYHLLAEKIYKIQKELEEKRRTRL

A627D EP300 KIX, sequence (Q09472 565-652 A627D): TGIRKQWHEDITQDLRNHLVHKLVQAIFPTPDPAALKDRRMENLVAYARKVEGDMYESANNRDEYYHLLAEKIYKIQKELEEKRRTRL
purified KIX domain of CREBBP, sequence (P45481 585-672): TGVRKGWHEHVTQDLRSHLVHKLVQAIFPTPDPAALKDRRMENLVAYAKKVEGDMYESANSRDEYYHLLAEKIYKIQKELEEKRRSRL

Molecule: COc1ccc(CCc2nc3cc(-c4c(C)noc4C)ccc3n2C[C@H](C)N2CCOCC2)cc1Cl [SGC-CBP30]
- growth of NSCLC cells under BRD/HAT inhibitors ([1]; n = 3): dose-dependent effects on NSCLC lines
- growth of mouse SCLC cells (mouse SCLC cells (RP-1)): did not have any significant effect on the growth
- growth of human SCLC cells under BRD/HAT inhibitors (human SCLC cell lines [2]; MTT, n = 3): either insignificant or modest

Molecule: O=C(Nc1ccc(Cl)cc1)c1cc2ccccc2cc1OP(=O)(O)O [KG-501, 2-naphthol-AS-E-phosphate]
- soft agar colony formation of SCLC lines, KG-501 (human SCLC cell lines [3]): inhibited the short-term growth of SCLC lines in culture and colony formation in soft agar
- short-term growth of NSCLC lines, KG-501 ([1]; in culture): did not have a significant effect on NSCLC cell lines
- soft agar colony formation of NSCLC lines, KG-501 [4]: did not have a significant effect on NSCLC cell lines
- inhibition of CREB1-EP300 KIX interaction [5]: shown to inhibit the interaction between CREB1 and the KIX domains of EP300 and CREBBP
- inhibition of CREB1-CREBBP KIX interaction [6]: shown to inhibit the interaction between CREB1 and the KIX domains of EP300 and CREBBP
- short-term growth of SCLC lines, KG-501 (human SCLC cell lines [2]; in culture): inhibited the short-term growth of SCLC lines in culture

Molecule: D647A CREBBP KIX domain (from UniProt Q92793 585-672) (domain or fragment)
- Kd [7]: 6.7 µM

Molecule: H-SDDGNILPSDIMDFVLKNTPSMQALGESGGDEDPEKEKRIKELELLLMSTENELKGQQAL-OH [M/M]
- growth of lung adenocarcinoma cells, MTT ([1]; doxycycline-inducible lentiviral expression of peptide, n = 3): did not detectably affect the growth of lung adenocarcinoma cell lines
- gene set enrichment (GSEA), TF target genes (H524 SCLC cells): significantly enriched in the gene sets related to MYB, ATF4, CREB1, and CREBP1/JUN targets
- binding to EP300 in cells (EP300): confirmed the binding of M/M to both EP300 and CREBBP
- preference EP300 over CREBBP in cells (EP300): bound preferentially to EP300 than to CREBBP
- binding to CREBBP in cells (CREBBP): confirmed the binding of M/M to both EP300 and CREBBP
- gene set enrichment (GSEA), TF target genes (H209 SCLC cells; H209, M/M vs M/M-5A): significantly enriched in the gene sets related to MYB, ATF4, CREB1, and CREBP1/JUN targets
- KEGG pathway small cell lung cancer (H209 SCLC cells; M/M-expressing H209 vs M/M-5A): down-regulated in M/M-expressing H209 cells
- short-term proliferation of SCLC cells (human SCLC cell lines [2]; doxycycline-inducible lentiviral expression of peptide, MTT, n = 3): inhibited the short-term proliferation

Molecule: SDDGNILPSDIMDFVLKNTPSMQAL [MLL25]
- Kd [8]: 94 ± 11 µM

Molecule: CREBBP KIX domain (from UniProt Q92793 585-672) (domain or fragment)
- Kd [7]: 22 µM
- Kd [9]: 94 µM

Molecule: CCC(=O)N1CCOc2c(cc(-c3ccc(OC)c(OC)c3)cc2OC[C@H]2CCCN(C)C2)C1 [I-CBP112]
- growth of NSCLC cells under BRD/HAT inhibitors ([1]; n = 3): dose-dependent effects on NSCLC lines
- growth of mouse SCLC cells (mouse SCLC cells (RP-1)): did not have any significant effect on the growth
- growth of human SCLC cells under BRD/HAT inhibitors (human SCLC cell lines [2]; MTT, n = 3): either insignificant or modest

Molecule: CC1=NN(c2ccc(C(=O)O)cc2)C(=O)/C1=C\c1ccc(-c2cc(C)c(C)cc2[N+](=O)[O-])o1 [C646]
- growth of NSCLC cells under BRD/HAT inhibitors ([1]; n = 3): dose-dependent effects on NSCLC lines
- growth of mouse SCLC cells (mouse SCLC cells (RP-1)): did not have any significant effect on the growth
- growth of human SCLC cells under BRD/HAT inhibitors (human SCLC cell lines [2]; MTT, n = 3): either insignificant or modest

B1: FITC-labeled MYB peptide (MYB25) (peptide)
peptide: {FITC}-KEKRIKELELLLMSTENELKGQQAL
- Kd (A627D EP300 KIX): 23 ± 6.2 µM
- Kd (EP300 KIX domain): 3.8 ± 0.2 µM

B2: rhodamine-labeled MLL peptide (MLL25) (peptide)
peptide: SDDGNILPSDIMDFVLKNTPSMQAL
modifications: also: rhodamine label
- Kd (A627D EP300 KIX): 80 ± 8.5 µM
- Kd (EP300 KIX domain): 40 ± 14 µM
